Test results as given in ChEMBL document CHEMBL3792385, “Identification and Evaluation of Antiepileptic Activity of C21 Steroidal Glycosides from the Roots of Cynanchum wilfordii” (2016).

What was measured:
Format in all cases: functional
Mus musculus [1] = test: Antiepileptic activity in po dosed KM mouse assessed as protection against maximal electroshock-induced seizures administered 1 hr prior to electrical stimulation
Procedure, shortened: (§1)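 Male KM mice, 20 ± 2 g, dosed orally; vehicle-treated group as control. Read-out is protection rate against maximal electroshock-induced seizures. Graded doses of 25, 50, 75, 100 and 150 mg/kg were used. ED50 and 95% confidence interval were fitted to the Hill equation.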

Mus musculus [2] = test: Antiepileptic activity in KM mouse assessed as protection against maximal electroshock-induced seizures at 100 mg/kg, po administered 1 hr prior to electrical stimulation; procedure, shortened: as §1
Mus musculus [3] = test: Antiepileptic activity in KM mouse assessed as protection against maximal electroshock-induced seizures at 150 mg/kg, po administered 1 hr prior to electrical stimulation; procedure, shortened: as §1
Mus musculus [4] = test: Antiepileptic activity in KM mouse assessed as protection against maximal electroshock-induced seizures at 50 mg/kg, po administered 1 hr prior to electrical stimulation; procedure, shortened: as §1
Mus musculus [5] = test: Antiepileptic activity in KM mouse assessed as protection against maximal electroshock-induced seizures at 25 mg/kg, po administered 1 hr prior to electrical stimulation; procedure, shortened: as §1
Mus musculus [6] = test: Antiepileptic activity in KM mouse assessed as protection against maximal electroshock-induced seizures at 75 mg/kg, po administered 1 hr prior to electrical stimulation; procedure, shortened: as §1
Mus musculus [7] = test: Antiepileptic activity in po dosed KM mouse assessed as protection against maximal electroshock-induced seizures administered 30 mins prior to electrical stimulation
Procedure, shortened: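 Male KM mice (20 ± 2 g) were given compound orally, with a vehicle control group. Screening used 100 mg/kg, and dose–response series used 25, 50, 75, 100 and 150 mg/kg. The read-out was the percentage of mice protected from MES-induced seizures. ED50 and 95% confidence intervals were derived by Hill-equation fitting.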

Compound | ED50 (Mus musculus [1]) [mg/kg] | inhibition in vivo at 100 mg/kg (Mus musculus [2]) [%] | other results
CO[C@H]1C[C@H](O[C@@H]2[C@H](C)O[C@@H](O[C@H]3[C@@H](OC)C[C@H](O[C@H]4CC[C@@]5(C)C(=CC[C@]6(O)[C@@H]5C[C@@H](OC(=O)/C=C/c5ccccc5)[C@@]5(C)[C@]6(O)CC[C@@]5(O)C(C)=O)C4)O[C@@H]3C)C[C@@H]2OC)O[C@H](C)[C@H]1O | 95.3 | 60 | 
CO[C@H]1C[C@@H](O[C@H]2[C@H](C)O[C@H](O[C@H]3[C@@H](C)O[C@H](O[C@H]4[C@@H](OC)C[C@H](O[C@@H]5CC[C@]6(C)C(=CC[C@@]7(O)[C@H]6C[C@H](OC(C)=O)[C@]6(C)[C@@]7(O)CC[C@]6(O)C(C)=O)C5)O[C@@H]4C)C[C@H]3OC)C[C@H]2OC)O[C@H](C)[C@H]1O | > 200 |  | 
CO[C@H]1C[C@@H](O[C@H]2[C@H](C)O[C@H](O[C@H]3[C@@H](C)O[C@H](O[C@H]4[C@@H](OC)C[C@H](O[C@@H]5CC[C@]6(C)C(=CC[C@@]7(O)[C@H]6C[C@H](OC(=O)/C=C(\C)C(C)C)[C@]6(C)[C@@]7(O)CC[C@]6(O)C(C)=O)C5)O[C@@H]4C)C[C@H]3OC)C[C@H]2OC)O[C@H](C)[C@H]1O | 124 | 40 | 
CC[C@@H](C)C(=O)O[C@@H](C)[C@]1(O)CC[C@@]2(O)[C@]1(C)[C@H](OC(=O)/C=C/c1ccccc1)C[C@@H]1[C@@]3(C)CC[C@H](O[C@@H]4C[C@@H](OC)[C@@H](O[C@H]5C[C@H](OC)[C@H](O[C@H]6C[C@H](OC)[C@H](O[C@H]7C[C@@H](OC)[C@@H](O)[C@H](C)O7)[C@@H](C)O6)[C@H](C)O5)[C@H](C)O4)CC3=CC[C@]12O | 48.5 | 90 | inhibition in vivo at 150 mg/kg (Mus musculus [3]): 100%; inhibition in vivo at 50 mg/kg (Mus musculus [4]): 50%; inhibition in vivo at 25 mg/kg (Mus musculus [5]): 20%; inhibition in vivo at 75 mg/kg (Mus musculus [6]): 70%
CO[C@H]1C[C@H](O[C@H]2[C@H](C)O[C@H](O[C@H]3CC[C@@]4(C)C(=CC[C@]5(O)[C@@H]4C[C@@H](OC(=O)/C=C/c4ccccc4)[C@@]4(C)[C@]5(O)CC[C@@]4(O)[C@H](C)OC(=O)c4cccnc4)C3)C[C@H]2OC)O[C@@H](C)[C@H]1O[C@H]1C[C@H](OC)[C@H](O[C@H]2C[C@@H](OC)[C@@H](O)[C@H](C)O2)[C@@H](C)O1 | 88.1 | 55.5 | 
CO[C@H]1C[C@@H](O[C@H]2[C@H](C)O[C@H](O[C@H]3[C@@H](C)O[C@H](O[C@H]4[C@@H](OC)C[C@H](O[C@@H]5CC[C@]6(C)C(=CC[C@@]7(O)[C@H]6C[C@H](O)[C@]6(C)[C@@]7(O)CC[C@]6(O)C(C)=O)C5)O[C@@H]4C)C[C@H]3OC)C[C@H]2OC)O[C@H](C)[C@H]1O | > 200 |  | 
CO[C@H]1C[C@H](O[C@H]2[C@@H](OC)C[C@H](O[C@H]3CC[C@@]4(C)C(=CC[C@]5(O)[C@@H]4C[C@@H](OC(=O)/C=C(\C)C(C)C)[C@@]4(C)[C@]5(O)CC[C@@]4(O)C(C)=O)C3)O[C@@H]2C)O[C@@H](C)[C@H]1O[C@H]1C[C@H](OC)[C@H](O[C@H]2O[C@@H](CO)[C@H](O)[C@@H](O)[C@@H]2O)[C@@H](C)O1 | > 200 |  | 
CO[C@H]1C[C@@H](O[C@H]2[C@H](C)O[C@H](O[C@H]3[C@@H](C)O[C@H](O[C@H]4[C@@H](OC)C[C@H](O[C@@H]5CC[C@]6(C)C(=CCC(=O)[C@H]6C[C@H](OC(=O)/C=C/c6ccccc6)[C@]6(C)C(=O)CC[C@]6(O)[C@@H](C)OC(C)=O)C5)O[C@@H]4C)C[C@H]3OC)C[C@H]2OC)O[C@H](C)[C@H]1O | > 200 |  | 
CO[C@H]1C[C@H](O[C@H]2CC[C@@]3(C)C(=CC[C@]4(O)[C@@H]3C[C@@H](OC(=O)/C=C(\C)C(C)C)[C@@]3(C)[C@]4(O)CC[C@@]3(O)C(C)=O)C2)O[C@H](C)[C@H]1O[C@@H]1C[C@@H](OC)[C@@H](O[C@H]2C[C@H](OC)[C@H](O[C@@H]3C[C@H](OC)[C@H](O[C@H]4O[C@@H](CO)[C@H](O)[C@@H](O)[C@@H]4O)[C@@H](C)O3)[C@@H](C)O2)[C@@H](C)O1 | > 200 |  | 
CO[C@H]1C[C@@H](O[C@H]2[C@H](C)O[C@H](O[C@H]3[C@@H](C)O[C@H](O[C@H]4[C@@H](OC)C[C@H](O[C@@H]5CC[C@]6(C)C(=CC[C@@]7(O)[C@H]6C[C@H](OC(=O)/C=C/c6ccccc6)[C@]6(C)[C@@]7(O)CC[C@]6(O)C(C)=O)C5)O[C@@H]4C)C[C@H]3OC)C[C@H]2OC)O[C@H](C)[C@H]1O | 72.3 | 70 | 
CCOC(=O)Nc1ccc(NCc2ccc(F)cc2)cc1N [EZOGABINE] |  |  | ED50 (Mus musculus [7]): 15 mg/kg
